This is an account of results in ChEMBL document CHEMBL3868583, “6-Aryl substituted 4-(4-cyanomethyl) phenylamino quinazolines as a new class of isoform-selective PI3K-alpha inhibitors” (Eur J Med Chem, 2016).

For data set [1], the system named is Mus musculus. In words: Toxicity in Swiss mouse implanted with Swiss mouse EAT cells assessed as mortality at 25 mg/kg, ip administered for 1 to 9 days measured on day 9 and 13. It is filed as organism-based. The conditions noted are these: in vivo. In short, it runs like this:
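EAC cells harvested from 8–10-day ascitic Swiss mice; 1×10^7 cells injected intramuscularly into right thigh of Swiss male mice on day 0. Randomized next day: treated n=7, saline control n=10 (0.2 ml i.p.). Dosing i.p. days 1–9. […] Body weight and mortality tracked.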

Data set [2] relates to MCF7. As to the kind of experiment: Induction of cell cycle arrest in human MCF7 cells assessed as apoptotic cells at 30 uM after 24 hrs by propidium iodide-staining based FACS analysis (reference value: 8 %). The data set is classed as functional. A digest of the protocol:
(§1)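 MCF-7 or PC-3 cells treated at indicated concentrations for 24 h, pelleted, PBS-washed, fixed in ice-cold 70% ethanol overnight at 4 °C. RNase 0.2 mg/mL 1 h at 37 °C, propidium iodide 10 µg/mL 30 min dark. 10,000 events (FL2-A vs FL2-W) by flow cytometry; fractions in apoptosis/sub-G1, G1, S, G2-M.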

The subject of data set [3] is MCF7. In words: Induction of cell cycle arrest in human MCF7 cells assessed as apoptotic cells at 20 uM after 24 hrs by propidium iodide-staining based FACS analysis (reference value: 8 %). The data set is classed as functional. In short, it runs like this:
as §1

For data set [4], the system named is MCF7. In words: Induction of cell cycle arrest in human MCF7 cells assessed as accumulation at G1 phase at 30 uM after 24 hrs by propidium iodide-staining based FACS analysis (reference value: 50 %). The data set is classed as functional. A digest of the protocol: as §1
The test system of data set [5] is Mus musculus. As to the kind of experiment: Toxicity in Swiss mouse implanted with Swiss mouse EAT cells assessed as body weight at 25 mg/kg, ip administered for 1 to 9 days measured on day 1 (reference value: 21.6 g). The data set is classed as organism-based. The settings on record: in vivo.
For data set [6], the system named is Mus musculus. In words: Toxicity in Swiss mouse implanted with Swiss mouse EAT cells assessed as body weight at 25 mg/kg, ip administered for 1 to 9 days measured on day 13 (reference value: 24.1 g). It is filed as organism-based. The settings on record: in vivo.
In data set [7] the test system is Mus musculus. In words: Toxicity in Swiss mouse implanted with Swiss mouse EAT cells assessed as body weight at 15 mg/kg, ip administered for 1 to 9 days measured on day 9 (reference value: 22.8 g). It is filed as organism-based. The settings on record: in vivo.
In data set [8] the test system is Mus musculus. In words: Toxicity in Swiss mouse implanted with Swiss mouse EAC cells assessed as body weight at 25 mg/kg, ip administered for 1 to 9 days measured on day 5 (reference value: 26.2 g). The data set is classed as organism-based, Ehrlich. The settings on record: in vivo.
Data set [9] in a line: Downregulation of PI3Kalpha expression in human MCF7 cells at 30 uM by Western blot analysis. The data set is classed as functional, cell-based. A digest of the protocol: (§2)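 MCF-7 or PC-3 cells (2 × 10^6) treated with compound, lysed (1 × 10^6 cells) in cold NP-40 buffer with protease inhibitors 30 min on ice, 12,000 g 10 min 4 °C. 50 µg protein per lane on SDS-PAGE, PVDF transfer, 5% milk block, primary antibody 2 h, HRP secondary 1 h, ECL on film; β-actin internal control.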

Data set [10] relates to Mus musculus. As to the kind of experiment: Toxicity in Swiss mouse implanted with Swiss mouse EAC cells assessed as body weight at 25 mg/kg, ip administered for 1 to 9 days measured on day 1 (reference value: 22.8 g). It is filed as organism-based, Ehrlich. The settings on record: in vivo.
The nature of data set [11]: Downregulation of PI3Kdelta expression in human MCF7 cells at 30 uM by Western blot analysis. It is filed as functional, cell-based. In short, it runs like this: as §2
Data set [12] can be described thus: Anticancer activity against Swiss mouse EAC cells implanted in Swiss mouse assessed as tumor growth inhibition at 25 mg/kg, ip administered for 1 to 9 days measured on day 12 relative to control. The data set is classed as functional. The conditions noted are these: Ehrlich, read-out: TGI. A digest of the protocol:
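Swiss mice given 1 × 10^7 EAC cells i.p. on day 0, randomized next day (treated n=7, control n=10). Compound given i.p. days 1-9; saline control (0.2 ml i.p.), 5-fluorouracil 20 mg/kg i.p. reference. Sacrificed day 12; ascitic fluid collected; % TGI from total peritoneal tumor cell count versus control.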

Data set [13] concerns Mus musculus. As to the kind of experiment: Toxicity in Swiss mouse implanted with Swiss mouse EAT cells assessed as body weight at 25 mg/kg, ip administered for 1 to 9 days measured on day 9 (reference value: 22.8 g). It is filed as organism-based. The settings on record: in vivo.
The test system of data set [14] is Mus musculus. In words: Toxicity in Swiss mouse implanted with Swiss mouse EAC cells assessed as body weight at 70 mg/kg, ip administered for 1 to 9 days measured on day 5 (reference value: 26.2 g). The settings on record: in vivo. The data set is classed as organism-based, Ehrlich.
Data set [15] has as its system PC-3. In words: Induction of cell cycle arrest in human PC3 cells assessed as accumulation at S phase at 10 uM after 24 hrs by propidium iodide-staining based FACS analysis (reference value: 44 %). The data set is classed as functional. A digest of the protocol:
as §1

Data set [16] deals with PC-3. In words: Induction of cell cycle arrest in human PC3 cells assessed as accumulation at G1 phase at 20 uM after 24 hrs by propidium iodide-staining based FACS analysis (reference value: 39 %). The data set is classed as functional. In short, it runs like this: as §1
Data set [17] in a line: Cytotoxicity against human PC3 cells assessed as cell growth inhibition after 6 hrs by MTT assay. It is filed as functional. The conditions noted are these: PC-3, 6 h.
In data set [18] the target is Phosphatidylinositol 4,5-bisphosphate 3-kinase catalytic subunit beta isoform (Homo sapiens, UniProt P42338). In words: Inhibition of PI3Kbeta (unknown origin) using diC8 PIP2 as substrate up to 20 uM after 60 mins by ADP-glo assay.
Phosphatidylinositol 4,5-bisphosphate 3-kinase catalytic subunit beta isoform, sequence (P42338 whole entry, looked up, canonical isoform): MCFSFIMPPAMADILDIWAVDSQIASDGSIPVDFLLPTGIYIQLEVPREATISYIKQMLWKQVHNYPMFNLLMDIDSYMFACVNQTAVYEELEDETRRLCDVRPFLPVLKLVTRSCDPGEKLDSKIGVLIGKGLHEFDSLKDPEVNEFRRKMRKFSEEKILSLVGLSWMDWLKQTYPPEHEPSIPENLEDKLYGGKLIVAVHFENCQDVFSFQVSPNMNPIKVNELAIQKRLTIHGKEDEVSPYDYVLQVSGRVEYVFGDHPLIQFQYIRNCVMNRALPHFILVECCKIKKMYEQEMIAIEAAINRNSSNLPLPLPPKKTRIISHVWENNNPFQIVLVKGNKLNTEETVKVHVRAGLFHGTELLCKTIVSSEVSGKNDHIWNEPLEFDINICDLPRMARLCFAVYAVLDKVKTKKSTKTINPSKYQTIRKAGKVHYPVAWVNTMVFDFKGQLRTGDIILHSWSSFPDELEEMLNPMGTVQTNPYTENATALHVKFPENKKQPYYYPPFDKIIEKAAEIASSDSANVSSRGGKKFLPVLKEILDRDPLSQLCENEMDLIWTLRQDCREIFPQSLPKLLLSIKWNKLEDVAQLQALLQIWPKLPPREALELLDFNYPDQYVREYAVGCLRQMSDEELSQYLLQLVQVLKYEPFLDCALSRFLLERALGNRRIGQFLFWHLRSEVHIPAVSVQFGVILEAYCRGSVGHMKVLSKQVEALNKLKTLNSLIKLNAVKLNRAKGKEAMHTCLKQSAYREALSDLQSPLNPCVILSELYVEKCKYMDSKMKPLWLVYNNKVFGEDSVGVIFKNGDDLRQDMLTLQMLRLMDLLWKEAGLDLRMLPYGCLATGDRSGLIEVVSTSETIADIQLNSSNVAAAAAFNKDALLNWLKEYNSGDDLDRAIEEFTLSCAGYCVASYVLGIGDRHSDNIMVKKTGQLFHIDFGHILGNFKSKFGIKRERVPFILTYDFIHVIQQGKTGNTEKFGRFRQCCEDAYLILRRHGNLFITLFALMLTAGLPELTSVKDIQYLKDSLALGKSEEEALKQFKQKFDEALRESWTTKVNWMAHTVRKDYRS
The test system of data set [19] is PC-3. As to the kind of experiment: Induction of cell cycle arrest in human PC3 cells assessed as apoptotic cells at 20 uM after 24 hrs by propidium iodide-staining based FACS analysis (reference value: 2 %). It is filed as functional. In short, it runs like this: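 PC-3 cells exposed 24 h at indicated concentrations, pelleted, fixed overnight in ice-cold 70% ethanol at 4 °C, RNase 0.2 mg/mL at 37 °C 1 h, propidium iodide 10 µg/mL 30 min in dark; 10,000 events acquired (FL2-A vs FL2-W); DNA histograms modelled for apoptotic (sub-G1), G1, S and G2-M fractions.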

Data set [20] relates to Mus musculus. As to the kind of experiment: Toxicity in Swiss mouse implanted with Swiss mouse EAC cells assessed as body weight at 70 mg/kg, ip administered for 1 to 9 days measured on day 9 (reference value: 27.7 g). The data set is classed as organism-based, Ehrlich. The settings on record: in vivo.
Data set [21] has as its target Phosphatidylinositol 4,5-bisphosphate 3-kinase catalytic subunit alpha isoform (Homo sapiens, UniProt P42336). In words: Inhibition of PI3Kalpha in human PC3 cells assessed as suppression of akt phosphorylation at Ser-473 residue at 30 uM Western blot analysis. The conditions noted are these: PC-3. The data set is classed as cell-based.
For data set [22], the system named is Mus musculus. In words: Toxicity in Swiss mouse implanted with Swiss mouse EAC cells assessed as body weight at 70 mg/kg, ip administered for 1 to 9 days measured on day 12 (reference value: 28.4 g). It is filed as organism-based, Ehrlich. The conditions noted are these: in vivo.
Data set [23] relates to Mus musculus. In words: Toxicity in Swiss mouse implanted with Swiss mouse EAC cells assessed as body weight at 70 mg/kg, ip administered for 1 to 9 days measured on day 1 (reference value: 22.8 g). The data set is classed as organism-based, Ehrlich. The conditions noted are these: in vivo.
The subject of data set [24] is PC-3. In words: Induction of apoptosis in human PC3 cells assessed as loss of mitochondrial membrane potential at 30 uM after 24 hrs by rhodamine-123-staining based FACS analysis (reference value: 5 % ). The data set is classed as functional. A digest of the protocol: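 Cells (MCF-7 or PC-3) exposed to indicated concentrations for 24 h; rhodamine-123 (5 µM) added 1 h before end. Cells collected, PBS-washed; fluorescence of 10,000 events read in FL-1 by flow cytometry, loss of mitochondrial potential scored as decreased intensity.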

Data set [25] relates to PC-3. In words: Induction of cell cycle arrest in human PC3 cells assessed as accumulation at G2 phase at 10 uM after 24 hrs by propidium iodide-staining based FACS analysis (reference value: 17 %). It is filed as functional. In short, it runs like this: as §1

Phosphatidylinositol 4,5-bisphosphate 3-kinase catalytic subunit alpha isoform, sequence (P42336 whole entry, canonical isoform): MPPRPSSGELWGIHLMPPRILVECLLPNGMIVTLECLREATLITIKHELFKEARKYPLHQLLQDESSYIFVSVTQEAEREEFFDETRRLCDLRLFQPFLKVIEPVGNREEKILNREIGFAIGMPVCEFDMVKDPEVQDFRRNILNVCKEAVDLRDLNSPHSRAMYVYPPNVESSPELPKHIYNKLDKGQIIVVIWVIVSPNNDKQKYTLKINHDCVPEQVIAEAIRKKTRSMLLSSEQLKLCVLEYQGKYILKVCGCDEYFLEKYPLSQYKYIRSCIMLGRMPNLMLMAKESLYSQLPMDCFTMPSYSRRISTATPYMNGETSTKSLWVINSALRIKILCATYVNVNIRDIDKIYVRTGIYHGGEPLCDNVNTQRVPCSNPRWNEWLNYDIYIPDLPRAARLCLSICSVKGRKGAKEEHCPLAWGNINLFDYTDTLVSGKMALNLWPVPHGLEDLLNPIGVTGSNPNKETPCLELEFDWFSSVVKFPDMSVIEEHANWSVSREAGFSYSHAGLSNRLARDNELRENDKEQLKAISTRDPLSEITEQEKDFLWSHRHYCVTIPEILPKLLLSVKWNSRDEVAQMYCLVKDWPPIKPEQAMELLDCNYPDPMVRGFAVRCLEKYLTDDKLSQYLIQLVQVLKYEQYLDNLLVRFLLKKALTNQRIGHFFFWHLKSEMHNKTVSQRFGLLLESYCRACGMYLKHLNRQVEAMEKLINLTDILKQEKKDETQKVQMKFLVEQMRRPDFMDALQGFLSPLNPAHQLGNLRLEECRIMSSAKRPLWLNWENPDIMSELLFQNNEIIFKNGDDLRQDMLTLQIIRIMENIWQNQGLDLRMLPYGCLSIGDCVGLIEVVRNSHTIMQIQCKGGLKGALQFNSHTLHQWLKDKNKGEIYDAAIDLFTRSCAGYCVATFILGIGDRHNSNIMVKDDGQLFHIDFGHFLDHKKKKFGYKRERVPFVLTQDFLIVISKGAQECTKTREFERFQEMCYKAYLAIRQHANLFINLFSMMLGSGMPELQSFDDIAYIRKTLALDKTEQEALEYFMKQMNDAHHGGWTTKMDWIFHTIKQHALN

Turning to `N#CCc1ccc(Nc2ncnc3ccc(-c4ccc5[nH]ccc5c4)cc23)cc1`, the Activity entry was “Non-Toxic” in the data set with Mus musculus [1]; 37% with MCF7 [2]; 12% in the data set with MCF7 [3]; 44% in the data set on MCF7 [4]; 20.14 g in the data set on Mus musculus [5]; 21.81 g in the data set with Mus musculus [6]. Besides, the Activity in the data set on Mus musculus [7] was determined as 20.71 g; with Mus musculus [8] it was 22 g; in data set [9], 44%; with Mus musculus [10], 20.57 g; in [11], 30%; in the data set with Mus musculus [13] it was 21 g. Moreover, the inhibition in vivo at 25 mg/kg in [12] stood at 62%.
For `N#CCc1ccc(Nc2ncnc3ccc(-c4cncc5ccccc45)cc23)cc1`, the Activity is recorded as 23 g in the data set with Mus musculus [14]; 56% in the data set with PC-3 [15]; 65% in the data set on PC-3 [16]; 10% in the data set with PC-3 [19]; 23.71 g in the data set on Mus musculus [20]; 24.33 g in the data set with Mus musculus [22]. Besides, the Activity is on record as 21.42 g in the data set on Mus musculus [23], 18% in the data set on PC-3 [24] and 3% in the data set on PC-3 [25]. In addition, the concentration for 50% growth inhibition (GI50) in [17] stood at 567 µM. Besides, the results for the inhibition in data set [18] and in data set [21] were 0% and 50%, respectively.
